In brackets after ≈: the same amount, converted by molar mass.
Key:
Format in all cases: functional
[1] = test system: Streptococcus pneumoniae; assay: Antimicrobial activity against Streptococcus pneumoniae 9 expressing mefA after 20 hrs by agar dilution method; conditions: Streptococcus pneumoniae, 20 h; read-out: MIC
Summary of the method: (§1)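 Streptococci, H. influenzae and M. catarrhalis were precultured on blood agar plates. Suspensions of about 10⁶ CFU/ml were inoculated onto sensitivity disk agar supplemented with 5% horse blood and incubated at 37 °C for 20 h. MIC was read as the lowest drug concentration with no visible growth.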

[2] = test system: Streptococcus pneumoniae; assay: Antimicrobial activity against Streptococcus pneumoniae 5 constitutively expressing ermB/mefA after 20 hrs by agar dilution method; conditions: Streptococcus pneumoniae, 20 h; read-out: MIC; summary of the method: as §1
[3] = test system: Staphylococcus aureus; assay: Antimicrobial activity against Staphylococcus aureus 4 constitutively expressing ermA after 20 hrs by agar dilution method
Summary of the method: (§2)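 Agar dilution MIC. S. aureus seed culture was grown in sensitivity test broth. Cell suspension (about 10⁶ CFU/ml) was inoculated onto sensitivity disk agar with 5% horse blood and incubated at 37 °C for 20 h. MIC was the lowest drug concentration that prevented visible growth.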

[4] = test system: Haemophilus influenzae; assay: Antimicrobial activity against drug-susceptible Haemophilus influenzae 1 after 20 hrs by agar dilution method; conditions: Haemophilus influenzae, 20 h; read-out: MIC; summary of the method: as §1
[5] = test system: Streptococcus pneumoniae; assay: Antimicrobial activity against drug-susceptible Streptococcus pneumoniae DP1 Type1 after 20 hrs by agar dilution method; conditions: Streptococcus pneumoniae, 20 h; read-out: MIC; summary of the method: as §1
[6] = test system: Haemophilus influenzae; assay: Antimicrobial activity against drug-susceptible Haemophilus influenzae 3 after 20 hrs by agar dilution method; conditions: Haemophilus influenzae, 20 h; read-out: MIC; summary of the method: as §1
[7] = test system: Moraxella catarrhalis; assay: Antimicrobial activity against drug-susceptible Moraxella catarrhalis 1 after 20 hrs by agar dilution method; conditions: Moraxella catarrhalis, 20 h; read-out: MIC; summary of the method: as §1
[8] = test system: Streptococcus pyogenes; assay: Antimicrobial activity against Streptococcus pyogenes 2 constitutively expressing ermB after 20 hrs by agar dilution method; summary of the method: as §1
[9] = test system: Staphylococcus aureus; assay: Antimicrobial activity against drug-susceptible Staphylococcus aureus 2 after 20 hrs by agar dilution method; conditions: Staphylococcus aureus, 20 h; read-out: MIC; summary of the method: as §2
[10] = test system: Streptococcus pneumoniae; assay: Antimicrobial activity against Streptococcus pneumoniae 8 expressing inducible ermB after 20 hrs by agar dilution method; conditions: Streptococcus pneumoniae, 20 h; read-out: MIC; summary of the method: as §1
[11] = test system: Streptococcus pneumoniae; assay: Antimicrobial activity against drug-susceptible Streptococcus pneumoniae 2 after 20 hrs by agar dilution method; conditions: Streptococcus pneumoniae, 20 h; read-out: MIC; summary of the method: as §1
[12] = test system: Staphylococcus aureus; assay: Antimicrobial activity against drug-susceptible Staphylococcus aureus 209P JC-1 after 20 hrs by agar dilution method; conditions: Staphylococcus aureus, 209P, 20 h; read-out: MIC; summary of the method: as §2
[13] = test system: Staphylococcus aureus; assay: Antimicrobial activity against Staphylococcus aureus 5 expressing inducible ermB after 20 hrs by agar dilution method; conditions: Staphylococcus aureus, 20 h; read-out: MIC; summary of the method: as §2
[14] = test system: Haemophilus influenzae; assay: Antimicrobial activity against drug-susceptible Haemophilus influenzae 4 after 20 hrs by agar dilution method; conditions: Haemophilus influenzae, 20 h; read-out: MIC; summary of the method: as §1
[15] = test system: Haemophilus influenzae; assay: Antimicrobial activity against drug-susceptible Haemophilus influenzae 2 after 20 hrs by agar dilution method; conditions: Haemophilus influenzae, 20 h; read-out: MIC; summary of the method: as §1
[16] = test system: Streptococcus pneumoniae; assay: Antimicrobial activity against Streptococcus pneumoniae 7 expressing inducible ermB after 20 hrs by agar dilution method; conditions: Streptococcus pneumoniae, 20 h; read-out: MIC; summary of the method: as §1
[17] = test system: Staphylococcus aureus; assay: Antimicrobial activity against Staphylococcus aureus 6 expressing inducible ermB after 20 hrs by agar dilution method; summary of the method: as §2
[18] = test system: Moraxella catarrhalis; assay: Antimicrobial activity against drug-susceptible Moraxella catarrhalis 2 after 20 hrs by agar dilution method; conditions: Moraxella catarrhalis, 20 h; read-out: MIC; summary of the method: as §1
[19] = test system: Streptococcus pyogenes; assay: Antimicrobial activity against drug-susceptible Streptococcus pyogenes 1 after 20 hrs by agar dilution method; conditions: Streptococcus pyogenes, 20 h; read-out: MIC; summary of the method: as §1
[20] = test system: Streptococcus pneumoniae; assay: Antimicrobial activity against Streptococcus pneumoniae 6 constitutively expressing ermB after 20 hrs by agar dilution method; conditions: Streptococcus pneumoniae, 20 h; read-out: MIC; summary of the method: as §1
[21] = test system: Streptococcus pyogenes; assay: Antimicrobial activity against Streptococcus pyogenes 3 expressing mefA after 20 hrs by agar dilution method; conditions: Streptococcus pyogenes, 20 h; read-out: MIC; summary of the method: as §1
[22] = test system: Streptococcus pneumoniae; assay: Antimicrobial activity against Streptococcus pneumoniae 10 expressing mefA after 20 hrs by agar dilution method; conditions: Streptococcus pneumoniae, 20 h; read-out: MIC; summary of the method: as §1
[23] = test system: Staphylococcus aureus; assay: Antimicrobial activity against drug-susceptible Staphylococcus aureus 3 after 20 hrs by agar dilution method; conditions: Staphylococcus aureus, 20 h; read-out: MIC; summary of the method: as §2
[24] = test system: Streptococcus pneumoniae; assay: Antimicrobial activity against drug-susceptible Streptococcus pneumoniae 3 after 20 hrs by agar dilution method; conditions: Streptococcus pneumoniae, 20 h; read-out: MIC; summary of the method: as §1
[25] = test system: Streptococcus pneumoniae; assay: Antimicrobial activity against Streptococcus pneumoniae 4 constitutively expressing ermB after 20 hrs by agar dilution method; conditions: Streptococcus pneumoniae, 20 h; read-out: MIC; summary of the method: as §1

SMILES	MIC [1]	MIC [2]	MIC [3]	MIC [4]	MIC [5]	MIC [6]	MIC [7]	MIC [8]	MIC [9]	MIC [10]	MIC [11]	MIC [12]	MIC [13]	MIC [14]	MIC [16]	MIC [17]	MIC [18]	MIC [19]	MIC [20]	MIC [21]	also measured
CCOC(=O)[C@H]1[C@H](C)O[C@@H](O[C@H]2[C@H](N(C)C)[C@@H](O)[C@H](O[C@H]3[C@@H](CC=O)C[C@@H](C)[C@@H](OC(C)=O)CN(CCCCc4ccccc4)CC[C@@H](C)OC(=O)C[C@@H](OC(=O)CC)[C@@H]3OC)O[C@@H]2C)C[C@@]1(C)OC(C)=O	0.5 µg/mL (≈ 0.49 µM)	> 128 µg/mL	> 128 µg/mL	> 128 µg/mL	0.25 µg/mL (≈ 0.245 µM)	16 µg/mL (≈ 15.7 µM)	0.25 µg/mL (≈ 0.245 µM)	> 128 µg/mL	1 µg/mL (≈ 0.979 µM)	> 128 µg/mL	0.25 µg/mL (≈ 0.245 µM)	0.5 µg/mL (≈ 0.49 µM)	0.5 µg/mL (≈ 0.49 µM)	16 µg/mL (≈ 15.7 µM)	> 128 µg/mL	1 µg/mL (≈ 0.979 µM)	0.5 µg/mL (≈ 0.49 µM)	0.25 µg/mL (≈ 0.245 µM)	> 128 µg/mL	0.5 µg/mL (≈ 0.49 µM)	MIC [15]: 2 µg/mL (≈ 1.96 µM); MIC [22]: 0.25 µg/mL (≈ 0.245 µM); MIC [23]: 0.5 µg/mL (≈ 0.49 µM)
CCOC(=O)[C@H]1[C@H](C)O[C@@H](O[C@H]2[C@H](N(C)C)[C@@H](O)[C@H](O[C@H]3[C@@H](CC=O)C[C@@H](C)[C@@H](O)CN(C)CC(CCCc4ccnc5ccccc45)CCOC(=O)C[C@@H](OC(=O)CC)[C@@H]3OC)O[C@@H]2C)C[C@@]1(C)O (stereo in doubt; form 1)	0.03 µg/mL (≈ 0.0304 µM)	> 128 µg/mL	> 128 µg/mL	32 µg/mL (≈ 32.4 µM)	0.015 µg/mL (≈ 0.0152 µM)	8 µg/mL (≈ 8.1 µM)	1 µg/mL (≈ 1.01 µM)	> 128 µg/mL	0.5 µg/mL (≈ 0.506 µM)	16 µg/mL (≈ 16.2 µM)	0.03 µg/mL (≈ 0.0304 µM)	0.25 µg/mL (≈ 0.253 µM)	0.25 µg/mL (≈ 0.253 µM)	8 µg/mL (≈ 8.1 µM)	16 µg/mL (≈ 16.2 µM)	0.5 µg/mL (≈ 0.506 µM)	1 µg/mL (≈ 1.01 µM)	0.06 µg/mL (≈ 0.0607 µM)	> 128 µg/mL	0.25 µg/mL (≈ 0.253 µM)	MIC [24]: 0.03 µg/mL (≈ 0.0304 µM); MIC [25]: > 128 µg/mL; MIC [22]: 0.03 µg/mL (≈ 0.0304 µM); MIC [23]: 0.25 µg/mL (≈ 0.253 µM)
CCOC(=O)[C@H]1[C@H](C)O[C@@H](O[C@H]2[C@H](N(C)C)[C@@H](O)[C@H](O[C@H]3[C@@H](CC=O)C[C@@H](C)[C@@H](OC(C)=O)CN(CCCCc4ccccc4)C[C@@H](C)NC(=O)C[C@@H](OC(=O)CC)[C@@H]3OC)O[C@@H]2C)C[C@@]1(C)OC(C)=O	1 µg/mL (≈ 0.994 µM)	> 128 µg/mL	> 128 µg/mL	> 128 µg/mL	0.5 µg/mL (≈ 0.497 µM)	16 µg/mL (≈ 15.9 µM)	1 µg/mL (≈ 0.994 µM)	> 128 µg/mL	4 µg/mL (≈ 3.98 µM)	32 µg/mL (≈ 31.8 µM)	1 µg/mL (≈ 0.994 µM)	1 µg/mL (≈ 0.994 µM)	1 µg/mL (≈ 0.994 µM)	16 µg/mL (≈ 15.9 µM)	32 µg/mL (≈ 31.8 µM)	2 µg/mL (≈ 1.99 µM)	1 µg/mL (≈ 0.994 µM)	0.5 µg/mL (≈ 0.497 µM)	> 128 µg/mL	1 µg/mL (≈ 0.994 µM)	MIC [15]: 4 µg/mL (≈ 3.98 µM); MIC [22]: 1 µg/mL (≈ 0.994 µM); MIC [23]: 2 µg/mL (≈ 1.99 µM)
CCOC(=O)[C@H]1[C@H](C)O[C@@H](O[C@H]2[C@H](N(C)C)[C@@H](O)[C@H](O[C@H]3[C@@H](CC=O)C[C@@H](C)[C@@H](O)CN(CCCCc4ccccc4)CCCCNC(=O)C[C@@H](OC(=O)CC)[C@@H]3OC)O[C@@H]2C)C[C@@]1(C)OC(C)=O	0.13 µg/mL (≈ 0.133 µM)	> 128 µg/mL	> 128 µg/mL	16 µg/mL (≈ 16.4 µM)	0.13 µg/mL (≈ 0.133 µM)	4 µg/mL (≈ 4.09 µM)	0.13 µg/mL (≈ 0.133 µM)	> 128 µg/mL	1 µg/mL (≈ 1.02 µM)	8 µg/mL (≈ 8.18 µM)	0.25 µg/mL (≈ 0.256 µM)	0.25 µg/mL (≈ 0.256 µM)	0.25 µg/mL (≈ 0.256 µM)	8 µg/mL (≈ 8.18 µM)	8 µg/mL (≈ 8.18 µM)	1 µg/mL (≈ 1.02 µM)	0.25 µg/mL (≈ 0.256 µM)	0.06 µg/mL (≈ 0.0613 µM)	> 128 µg/mL	0.25 µg/mL (≈ 0.256 µM)	MIC [15]: 1 µg/mL (≈ 1.02 µM); MIC [22]: 0.13 µg/mL (≈ 0.133 µM); MIC [23]: 0.5 µg/mL (≈ 0.511 µM)

From ChEMBL document CHEMBL1151705, “Novel azalides derived from 16-membered macrolides. Part II: Isolation of the linear 9-formylcarboxylic acid and its sequential macrocyclization with an amino alcohol or an azidoamine” (2008)
